Measured values published in ChEMBL document CHEMBL5712901, “DOT1L inhibition blocks multiple myeloma cell proliferation by suppressing IRF4-MYC signaling” (2019).
The source made the active and inactive calls. No cut-off for these calls is given here.

Assays:
[1] = system: MM1.S; test: Induction of apoptosis in human MM1.S cells assessed as early apoptotic cells at 1 uM for 6 days by annexin-V based propidium iodide staining based flow cytometric analysis (reference value: 7.39%); type: functional; settings: time 6 day
[2] = system: RPMI-8226; test: Induction of cell cycle arrest in human RPMI-8226 cells assessed as decrease in accumulation of cells at S phase at 1 uM for 6 days; type: functional, cell-based; settings: time 6.0 day
How it was run: (§1)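 Flow cytometric cell cycle analysis of RPMI-8226 and MM.1S cells treated with 1 μM DOT1L inhibitor or DMSO for 6 days. Sub-G1, G0-G1 and S phase populations scored. Summary is from 3 replications, mean ± SEM.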

[3] = system: MM1.S; test: Induction of cell cycle arrest in human MM1.S cells assessed as decrease in accumulation of cells at S phase at 1 uM for 6 days; type: functional, cell-based; settings: time 6.0 day; how it was run: as §1
[4] = system: MM1.S; test: Upregulation of PARP8 gene in human MM1.S cells at 1 uM for 6 days by; type: functional, cell-based; settings: time 6.0 day
[5] = system: MM1.S; test: Upregulation of FAM200B gene in human MM1.S cells at 1 uM for 6 days by; type: functional, cell-based; settings: time 6.0 day
How it was run: (§2)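 Human myeloma lines RPMI-8226 and MM.1S exposed to 1 μM DOT1L inhibitor, or DMSO, for 6 days. Whole-genome expression profiled on gene expression microarray.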

[6] = system: MM1.S; test: Upregulation of ENC1 gene in human MM1.S cells at 1 uM for 6 days by; type: functional, cell-based; settings: time 6.0 day; how it was run: as §2
[7] = system: RPMI-8226; test: Upregulation of RORC gene in human RPMI-8226 cells at 1 uM for 6 days by; type: functional, cell-based; settings: time 6.0 day
[8] = system: U-266; test: Upregulation of DOT1L in human U-266 cells by qRT-PCR analysis; type: functional, cell-based
How it was run: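 Basal DOT1L transcript in untreated myeloma cell lines measured by qRT-PCR, normalized to ACTB; mean of 3 replicates with SEM.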

[9] = system: RPMI-8226; test: Upregulation of HOXB6 gene in human RPMI-8226 cells at 1 uM for 6 days by; type: functional, cell-based; settings: time 6.0 day
[10] = system: MM1.S; test: Upregulation of IFITM3 gene in human MM1.S cells at 1 uM for 6 days by; type: functional, cell-based; settings: time 6.0 day
[11] = system: RPMI-8226; test: Upregulation of GNAI1 gene in human RPMI-8226 cells at 1 uM for 6 days by; type: functional, cell-based; settings: time 6.0 day; how it was run: as §2
[12] = system: MM1.S; test: Upregulation of PRRT2 gene in human MM1.S cells at 1 uM for 6 days by; type: functional, cell-based; settings: time 6.0 day
[13] = system: RPMI-8226; test: Upregulation of IFI44 gene in human RPMI-8226 cells at 1 uM for 6 days by; type: functional, cell-based; settings: time 6.0 day
[14] = system: MM1.S; test: Upregulation of CCR2 gene in human MM1.S cells at 1 uM for 6 days by; type: functional, cell-based; settings: time 6.0 day
[15] = system: MM1.S; test: Upregulation of FBXO2 gene in human MM1.S cells at 1 uM for 6 days by; type: functional, cell-based; settings: time 6.0 day; how it was run: as §2
[16] = system: RPMI-8226; test: Upregulation of RAPGEF2 gene in human RPMI-8226 cells at 1 uM for 6 days by; type: functional, cell-based; settings: time 6.0 day
[17] = system: MM1.S; test: Upregulation of PTGER4 gene in human MM1.S cells at 1 uM for 6 days by; type: functional, cell-based; settings: time 6.0 day
[18] = system: MM1.S; test: Upregulation of IFITM1 gene in human MM1.S cells at 1 uM for 6 days by; type: functional, cell-based; settings: time 6.0 day
[19] = system: RPMI-8226; test: Upregulation of CFH gene in human RPMI-8226 cells at 1 uM for 6 days by; type: functional, cell-based; settings: time 6.0 day
[20] = system: MM1.S; test: Upregulation of APOL4 gene in human MM1.S cells at 1 uM for 6 days by; type: functional, cell-based; settings: time 6.0 day
[21] = system: RPMI-8226; test: Upregulation of DDIT4L gene in human RPMI-8226 cells at 1 uM for 6 days by; type: functional, cell-based; settings: time 6.0 day; how it was run: as §2
[22] = system: RPMI-8226; test: Upregulation of HLA-DPB1 gene in human RPMI-8226 cells at 1 uM for 6 days by; type: functional, cell-based; settings: time 6.0 day
[23] = system: MM1.S; test: Upregulation of GLYATL1 gene in human MM1.S cells at 1 uM for 6 days by; type: functional, cell-based; settings: time 6.0 day; how it was run: as §2
[24] = system: RPMI-8226; test: Upregulation of POPDC2 gene in human RPMI-8226 cells at 1 uM for 6 days by; type: functional, cell-based; settings: time 6.0 day
[25] = system: MM1.S; test: Upregulation of CCDC74B gene in human MM1.S cells at 1 uM for 6 days by; type: functional, cell-based; settings: time 6.0 day
[26] = system: RPMI-8226; test: Upregulation of NXF3 gene in human RPMI-8226 cells at 1 uM for 6 days by; type: functional, cell-based; settings: time 6.0 day
[27] = system: MM1.S; test: Upregulation of POPDC2 gene in human MM1.S cells at 1 uM for 6 days by; type: functional, cell-based; settings: time 6.0 day
[28] = system: MM1.S; test: Upregulation of TTC39C gene in human MM1.S cells at 1 uM for 6 days by; type: functional, cell-based; settings: time 6.0 day
[29] = system: MM1.S; test: Upregulation of ZSCAN31 gene in human MM1.S cells at 1 uM for 6 days by; type: functional, cell-based; settings: time 6.0 day
[30] = system: RPMI-8226; test: Upregulation of NREP gene in human RPMI-8226 cells at 1 uM for 6 days by; type: functional, cell-based; settings: time 6.0 day
[31] = system: MM1.S; test: Upregulation of CXCL9 gene in human MM1.S cells at 1 uM for 6 days by; type: functional, cell-based; settings: time 6.0 day; how it was run: as §2
[32] = system: MM1.S; test: Upregulation of ALPK1 gene in human MM1.S cells at 1 uM for 6 days by; type: functional, cell-based; settings: time 6.0 day
[33] = system: MM1.S; test: Upregulation of CAPG gene in human MM1.S cells at 1 uM for 6 days by; type: functional, cell-based; settings: time 6.0 day
[34] = system: RPMI-8226; test: Upregulation of MME gene in human RPMI-8226 cells at 1 uM for 6 days by; type: functional, cell-based; settings: time 6.0 day
[35] = system: MM1.S; test: Upregulation of HLA-DMA gene in human MM1.S cells at 1 uM for 6 days by; type: functional, cell-based; settings: time 6.0 day; how it was run: as §2
[36] = system: RPMI-8226; test: Upregulation of ZNF75D gene in human RPMI-8226 cells at 1 uM for 6 days by; type: functional, cell-based; settings: time 6.0 day
[37] = system: RPMI-8226; test: Effect on human RPMI-8226 cells assessed as change in Myc mRNA level at 1 uM for 6 days by qRT-PCR analysis; settings: time 6.0 day
[38] = system: MM1.S; test: Upregulation of APH1B gene in human MM1.S cells at 1 uM for 6 days by; type: functional, cell-based; settings: time 6.0 day
[39] = system: MM1.S; test: Upregulation of FZD1 gene in human MM1.S cells at 1 uM for 6 days by; type: functional, cell-based; settings: time 6.0 day; how it was run: as §2
[40] = system: MM1.S; test: Upregulation of CCL2 gene in human MM1.S cells at 1 uM for 6 days by; type: functional, cell-based; settings: time 6.0 day
[41] = system: RPMI-8226; test: Upregulation of CPQ gene in human RPMI-8226 cells at 1 uM for 6 days by; type: functional, cell-based; settings: time 6.0 day; how it was run: as §2
[42] = system: RPMI-8226; test: Upregulation of FBXO2 gene in human RPMI-8226 cells at 1 uM for 6 days by; type: functional, cell-based; settings: time 6.0 day; how it was run: as §2
[43] = system: RPMI-8226; test: Upregulation of CCL2 gene in human RPMI-8226 cells at 1 uM for 6 days by; type: functional, cell-based; settings: time 6.0 day
[44] = system: RPMI-8226; test: Upregulation of FCGR2B gene in human RPMI-8226 cells at 1 uM for 6 days by; type: functional, cell-based; settings: time 6.0 day; how it was run: as §2
[45] = system: RPMI-8226; test: Upregulation of IFIT1 gene in human RPMI-8226 cells at 1 uM for 6 days by; type: functional, cell-based; settings: time 6.0 day
[46] = system: MM1.S; test: Upregulation of PYCARD gene in human MM1.S cells at 1 uM for 6 days by; type: functional, cell-based; settings: time 6.0 day
[47] = system: MM1.S; test: Upregulation of SGK1 gene in human MM1.S cells at 1 uM for 6 days by; type: functional, cell-based; settings: time 6.0 day
[48] = system: RPMI-8226; test: Upregulation of PTPN13 gene in human RPMI-8226 cells at 1 uM for 6 days by; type: functional, cell-based; settings: time 6.0 day
[49] = system: MM1.S; test: Upregulation of GRHL3 gene in human MM1.S cells at 1 uM for 6 days by; type: functional, cell-based; settings: time 6.0 day; how it was run: as §2

## CC(C)N(C[C@H]1O[C@@H](n2cnc3c(N)ncnc32)[C@H](O)[C@@H]1O)[C@H]1C[C@@H](CCc2nc3cc(C(C)(C)C)ccc3[nH]2)C1 [PINOMETOSTAT]
[1]
  Activity: 16.9%
[2]
  Activity: Active
[3]
  Activity: Active

## CC(C)N(CCCNC(=O)Nc1ccc(C(C)(C)C)cc1)C[C@H]1O[C@@H](n2cc(Br)c3c(N)ncnc32)[C@H](O)[C@@H]1O
[4]
  Activity: Active
[5]
  Activity: Active
[6]
  Activity: Active
[7]
  Activity: Active
[8]
  Activity: Active
[9]
  Activity: Active
[10]
  Activity: Active
[11]
  Activity: Active
[12]
  Activity: Active
[13]
  Activity: Active
[14]
  Activity: Active
[15]
  Activity: Active
[16]
  Activity: Active
[17]
  Activity: Active
[18]
  Activity: Active
[19]
  Activity: Active
[20]
  Activity: Active
[21]
  Activity: Active
[22]
  Activity: Active
[23]
  Activity: Active
[24]
  Activity: Active
[25]
  Activity: Active
[26]
  Activity: Active
[27]
  Activity: Active
[28]
  Activity: Active
[29]
  Activity: Active
[30]
  Activity: Active
[31]
  Activity: Active
[32]
  Activity: Active
[33]
  Activity: Active
[34]
  Activity: Active
[35]
  Activity: Active
[36]
  Activity: Active
[37]
  Activity: Active
[38]
  Activity: Active
[39]
  Activity: Active
[40]
  Activity: Active
[41]
  Activity: Active
[42]
  Activity: Active
[43]
  Activity: Active
[44]
  Activity: Active
[45]
  Activity: Active
[46]
  Activity: Active
[47]
  Activity: Active
[48]
  Activity: Active
[49]
  Activity: Active
